Laboratory results published in ChEMBL document CHEMBL4043235, “Design, semisynthesis and potent cytotoxic activity of novel 10-fluorocamptothecin derivatives” (Bioorg Med Chem Lett, 2017).

Tests used:
Assay type in all cases: functional, cell-based
MCF7 = test: Cytotoxicity against human MCF7 cells after 72 hrs by SRB assay; details: MCF7, 72 h
In short: (§1)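 Cells seeded at 3–5 × 10^3 per well in RPMI-1640 with 10% FBS holding various sample concentrations. Exposure 72 h. Attached cells fixed with cold 50% trichloroacetic acid for 30 min, then stained with 0.04% SRB for 30 min. Bound dye solubilized in 10 mM Tris-base, absorbance read at 515 nm. Three or more experiments; IC50 given as mean with standard deviation.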

MDA-MB-231 = test: Cytotoxicity against human MDA-MB-231 cells after 72 hrs by SRB assay; details: MDA-MB-231, 72 h; in short: as §1
KB = test: Cytotoxicity against human KB cells after 72 hrs by SRB assay; in short: as §1
[1] = Cytotoxicity against human KBVIN cells after 72 hrs by SRB assay; in short: as §1
A549 = test: Cytotoxicity against human A549 cells after 72 hrs by SRB assay; details: A549, 72 h; in short: as §1

| SMILES | IC50 (MCF7) [nM] | IC50 (MDA-MB-231) [nM] | IC50 (KB) [nM] | IC50 [1] [nM] | IC50 (A549) [nM] |
| --- | --- | --- | --- | --- | --- |
| CCc1c2c(nc3ccc(F)cc13)-c1cc3c(c(=O)n1C2)COC(=O)[C@]3(O)CC | 76.9 | 319 | 69.6 | 67 | 9.91 |
| CCc1c2c(nc3ccc(F)cc13)-c1cc3c(c(=O)n1C2)COC(=O)[C@@]3(CC)OC(=O)CN/C(Cc1ccc(OC)cc1)=N/S(=O)(=O)c1ccc(C)cc1 | 80.8 | 238 | 47 | 99.2 | 8.72 |
| CC[C@@]1(O)C(=O)OCc2c1cc1n(c2=O)Cc2cc3cc(F)ccc3nc2-1 | 431 | 579 | 185 | 2950 | 58.6 |
| CC[C@@]1(OC(=O)CN/C(Cc2ccc(OC)cc2)=N/S(=O)(=O)c2ccc(C)cc2)C(=O)OCc2c1cc1n(c2=O)Cc2cc3cc(F)ccc3nc2-1 | 649 | 601 | 280 | 497 | 62.2 |
| CCc1c2c(nc3ccc(OC(=O)N4CCC(N5CCCCC5)CC4)cc13)-c1cc3c(c(=O)n1C2)COC(=O)[C@]3(O)CC [IRINOTECAN] |  | 15600 | 7990 | > 20000 |  |
| CC[C@@]1(O)C(=O)OCc2c1cc1n(c2=O)Cc2cc3c(CN(C)C)c(O)ccc3nc2-1 [TOPOTECAN] | 666 | 773 | 102 |  | 112 |
